According to ChEMBL document CHEMBL4007413, “Replacing d-Glucosamine with Its l-Enantiomer in Glycosylated Antitumor Ether Lipids (GAELs) Retains Cytotoxic Effects against Epithelial Cancer Cells and Cancer Stem Cells” (J Med Chem, 2017):
Activity calls are given as the source filed them. The calls are words filed in the database; no cut-off is given here.

Columns and labels:
MIA PaCa-2 = assay: Cytotoxicity against human MIAPaCa2 cells assessed as decrease in cell viability after 48 hrs by MTS assay; type: functional; conditions: for CC50: MIA PaCa-2, 48 h
How it was run: (§1)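 Cells were seeded at equal numbers and, after 24 h, exposed to compounds (0–30 µM) for 48 h. MTS reagent (20% v/v) was then added for 1–4 h, and OD490 was read. Cell-free medium wells served as blanks. Media were DMEM/F12 + 10% FBS for BT-474; DMEM + 10% FBS for DU-145 and MDA-MB-231; and DMEM + 10% FBS + 2.5% horse serum for MiaPaCa-2. Values are mean ± SD, n=6.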

DU-145 [1] = assay: Cytotoxicity against human DU145 cells assessed as decrease in cell viability after 48 hrs by MTS assay; type: functional; conditions: for CC50: DU-145, 48 h; how it was run: as §1
BT-474 [2] = assay: Cytotoxicity against human BT474 cells assessed as decrease in cell viability after 48 hrs by MTS assay; type: functional; conditions: for CC50: BT-474, 48 h; how it was run: as §1
MDA-MB-231 = assay: Cytotoxicity against human MDA-MB-231 cells assessed as decrease in cell viability after 48 hrs by MTS assay; type: functional; conditions: for CC50: MDA-MB-231, 48 h; how it was run: as §1
DU-145 [3] = assay: Induction of membrane lysis in human DU145 cells at 0.01% after 10 mins by EthD-1 staining based fluorescence microscopic analysis
BT-474 [4] = assay: Disruption of cancer stem cells spheroids derived from human BT474 cells at >=7.5 uM after 3 days by microscopic analysis; type: functional, cell-based
How it was run: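 Cancer stem cells were isolated from BT-474 by ALDH1 activity. Equal numbers were seeded in ultra-low-adhesion wells and grown to spheroids. Spheroids were then incubated with or without compounds for 3 days. Spheroid integrity was assessed by light microscopy (×10). Viability was measured in parallel by MTS.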

Erythrocyte = assay: Induction of hemolysis in sheep erythrocytes at 30 uM after 30 mins by spectrophotometric analysis; type: functional, Ovis aries
[5] = Stability in bovine liver extracts assessed as bovine liver glycosidase mediated compound cleavage by TLC analysis; type: ADME, Bos taurus; conditions: cattle
How it was run: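 A bovine liver glycosidase fraction in 0.05 M sodium citrate pH 5.0 was combined with 0.2 M citrate pH 4.4 buffer, substrate (30 mM stock) and Triton X-100 (10% stock) for solubilization. Controls were no enzyme and a β-D-glucose-based GAEL. After 1 h, methanol was added, the mixture was centrifuged, and the supernatant was analysed by TLC. Run in quadruplicate.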

BT-474 [6] = assay: Disruption of cancer stem cells spheroids derived from human BT474 cells at 7.5 uM after 3 days by microscopic analysis; type: functional, cell-based
How it was run: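 Equal numbers of ALDH1-selected BT-474 cancer stem cells were seeded in ultra-low adhesion wells and grown to form spheroids. Spheroids were incubated with or without compound for 3 days. Spheroid integrity was judged by microscopic imaging at ×10.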

BT-474 [7] = assay: Cytotoxicity against cancer stem cells derived from human BT474 cells assessed as cancer stem cell death at 7.5 uM after 3 days by MTS assay; type: functional
How it was run: (§2)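 CSCs were isolated from BT-474 using ALDH1 activity as the stemness marker. They were grown in ultra-low adhesion wells for 4 days to form spheroids. Spheroids were then exposed to compounds (0–20 µM) for 3 days. Viability was read by MTS assay and expressed as % of untreated control.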

BT-474 [8] = assay: Cytotoxicity against cancer stem cells derived from human BT474 cells assessed as cancer stem cell death at 20 uM after 3 days by MTS assay; type: functional; how it was run: as §2

CCCCCCCCCCCCCCCCOC[C@H](CO[C@H]1O[C@H](CO)[C@@H](O)[C@H](O)[C@H]1N)OC
CC50 (MIA PaCa-2): 6 to 10.5 µM | CC50 (DU-145 [1]): 6 to 10.5 µM | CC50 (BT-474 [2]): 6 to 10.5 µM | CC50 (MDA-MB-231): 6 to 10.5 µM

CC(C)(C)CC(C)(C)c1ccc(OCCOCCOCCOCCOCCOCCOCCOCCOCCOCCO)cc1
Activity (DU-145 [3]): Active

CCCCCCCCCCCCCCCCOC[C@H](CO[C@@H]1O[C@H](CO)[C@@H](O)[C@H](O)[C@H]1N)OC
CC50 (MIA PaCa-2): 6.5 to 13 µM | CC50 (DU-145 [1]): 6.5 to 13 µM | CC50 (BT-474 [2]): 6.5 to 13 µM | CC50 (MDA-MB-231): 6.5 to 13 µM | Activity (BT-474 [4]): Active | Activity (Erythrocyte): <5% | Stability [5]: Stable

CC[C@@H](C(=O)[C@@H](C)[C@@H](O)[C@H](C)[C@@H]1O[C@@H]([C@@H](CC)C(=O)O)CC[C@@H]1C)[C@H]1O[C@]2(C=C[C@@H](O)[C@]3(CC[C@@](C)([C@H]4CC[C@](O)(CC)[C@H](C)O4)O3)O2)[C@H](C)C[C@@H]1C [SALINOMYCIN]
Activity (MIA PaCa-2): Active | Activity (DU-145 [1]): Active | Activity (BT-474 [2]): Active | Activity (MDA-MB-231): Active | Activity (BT-474 [6]): inactive | Activity (BT-474 [7]): 60% | Activity (BT-474 [8]): 87%
